ChEMBL document CHEMBL1123588, “Synthesis and antisecretory and antiulcer activities of derivatives and analogues of 2-(2-pyridyl)tetrahydrothiophene-2-carbothioamide” (1987)

Tests used:
Rattus norvegicus [1] = species on record: Rattus norvegicus; test: Antisecretory activity against histamine stimulated gastric acid secretion in Shay rats expressed as ED50; type: functional; details: Stomach
Procedure, shortened: (§1)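 Histamine-stimulated Shay rats: females (OFA, 150–175 g, n=6/group), fasted 24 h. Oral dosing in 10% gum arabic, 1 h pre-histamine (100 mg/kg sc), promethazine 10 mg/kg ip pretreatment. Pylorus ligation under chloral hydrate; 2 h gastric juice titrated with 0.1 N NaOH. Lower doses tested when 30 mg/kg gave >80% inhibition; ED50 from regression line.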

Rattus norvegicus [2] = test: Antisecretory activity against histamine stimulated gastric acid secretion in Shay rats by peroral administration of 30 mg /kg was determined; type: functional; details: Stomach, po
Procedure, shortened: (§2)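 Female OFA rats, 150–175 g, six per group, fasted 24 h with water allowed. Dose given orally in 10% gum arabic (5 mL/kg) 1 h before histamine 100 mg/kg sc. Promethazine 10 mg/kg ip 30 min before histamine; pylorus ligated under chloral hydrate 30 min after. Juice collected 2 h, titrated with 0.1 N NaOH. Acid output compared with controls by Student's t test.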

Rattus norvegicus [3] = test: Antiulcer activity against restraint-induced gastric erosions in rats, following 100 mg/kg p.o. administration.; type: functional, Stomach; details: route oral
Procedure, shortened: (§3)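 Restraint-stress erosions (Rossi): female OFA rats, 150–175 g, six per group, fasted 24 h. Oral dose in 10% gum arabic (5 mL/kg) 1 h before restraint in wire-netting cages. Rats killed 24 h later and gastric mucosal erosions assessed. A rat counted protected with no erosion; read-out is % protected rats.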

Rattus norvegicus [4] = species on record: Rattus norvegicus; test: Antisecretory activity against histamine stimulated gastric acid secretion in Shay rats expressed as ED50 value ranges from (2.7-12.3); type: functional; details: Stomach; procedure, shortened: as §1
Rattus norvegicus [5] = test: Antiulcer activity by protection of restraint-induced gastric erosions in rats, by using the technique of Rossi was determined at peroral dose of 10 mg/kg; type: functional, Stomach; details: route oral; procedure, shortened: as §3
Rattus norvegicus [6] = test: Antisecretory activity against histamine stimulated gastric acid secretion in Shay rats by peroral administration of 30 mg /kg was determined: activity not statistically significant; type: functional; details: Stomach, po; procedure, shortened: as §2
Rattus norvegicus [7] = species on record: Rattus norvegicus; test: Antiulcer activity against histamine stimulated gastric acid secretion in Shay rats expressed as ED50; type: functional; details: Stomach
Rattus norvegicus [8] = species on record: Rattus norvegicus; test: Antisecretory activity against histamine stimulated gastric acid secretion in Shay rats expressed as ED50 value ranges from (0.1-1.3); type: functional; details: Stomach; procedure, shortened: as §1
Rattus norvegicus [9] = test: Antiulcer activity by protection of restraint-induced gastric erosions in rats, by using the technique of Rossi was determined at peroral dose of 4.5 mg/kg; type: functional, Stomach; details: route oral; procedure, shortened: as §3
Rattus norvegicus [10] = species on record: Rattus norvegicus; test: Antisecretory activity against histamine stimulated gastric acid secretion in Shay rats expressed as ED50; value ranges from(0.5-22.3).; type: functional; details: Stomach; procedure, shortened: as §1
Rattus norvegicus [11] = species on record: Rattus norvegicus; test: Antisecretory activity against histamine stimulated gastric acid secretion in Shay rats expressed as ED50 value ranges from (1-2.6); type: functional; details: Stomach; procedure, shortened: as §1
Rattus norvegicus [12] = species on record: Rattus norvegicus; test: animal or person; details: Stomach
Rattus norvegicus [13] = species on record: Rattus norvegicus; test: Antisecretory activity against histamine stimulated gastric acid secretion in Shay rats expressed as ED50 value ranges from (1.3-7.1); type: functional; details: Stomach; procedure, shortened: as §1
Rattus norvegicus [14] = species on record: Rattus norvegicus; test: Antisecretory activity against histamine stimulated gastric acid secretion in Shay rats expressed as ED50 value ranges from (0.8-2.8); type: functional; details: Stomach; procedure, shortened: as §1
Rattus norvegicus [15] = test: Antiulcer activity by protection of restraint-induced gastric erosions in rats, by using the technique of Rossi was determined at peroral dose of 5 mg/kg; type: functional, Stomach; details: route oral; procedure, shortened: as §3
Rattus norvegicus [16] = species on record: Rattus norvegicus; test: Antisecretory activity against histamine stimulated gastric acid secretion in Shay rats expressed as ED50 value ranges from (2.5-12.1); type: functional; details: Stomach; procedure, shortened: as §1
Rattus norvegicus [17] = test: Antiulcer activity by protection of restraint-induced gastric erosions in rats, by using the technique of Rossi was determined at peroral dose of 30 mg/kg; type: functional, Stomach; details: route oral; procedure, shortened: as §3
Rattus norvegicus [18] = species on record: Rattus norvegicus; test: Antiulcer activity by protection of restraint-induced gastric erosions in rats, by using the technique of Rossi was determined at peroral dose of; type: functional, Stomach; procedure, shortened: as §3
Rattus norvegicus [19] = species on record: Rattus norvegicus; test: Antisecretory activity against histamine stimulated gastric acid secretion in Shay rats expressed as ED50; value ranges from (0.5-2); type: functional; details: Stomach; procedure, shortened: as §1
Rattus norvegicus [20] = test: Antisecretory activity against histamine stimulated gastric acid secretion in Shay rats by peroral administration of 30 mg /kg was determined :activity not statistically significant; type: functional; details: Stomach, po; procedure, shortened: as §2
Rattus norvegicus [21] = species on record: Rattus norvegicus; test: Antisecretory activity against histamine stimulated gastric acid secretion in Shay rats expressed as ED50; value ranges from (0.1-2.2); type: functional; details: Stomach; procedure, shortened: as §1
Rattus norvegicus [22] = species on record: Rattus norvegicus; test: Antisecretory activity against histamine stimulated gastric acid secretion in Shay rats expressed as ED50 value ranges from (1.7-17.4); type: functional; details: Stomach; procedure, shortened: as §1
Rattus norvegicus [23] = species on record: Rattus norvegicus; test: Antisecretory activity against histamine stimulated gastric acid secretion in Shay rats expressed as ED50 value ranges from (0.6-3.8); type: functional; details: Stomach; procedure, shortened: as §1
Rattus norvegicus [24] = species on record: Rattus norvegicus; test: Antisecretory activity against histamine stimulated gastric acid secretion in Shay rats expressed as ED50; value ranges from (1.0-6.5); type: functional; details: Stomach; procedure, shortened: as §1

## CN(C)C(=S)C1(c2ccccn2)CCCS1 (centres undefined)
Rattus norvegicus [1]
  ED50: < 30 mg/kg
Rattus norvegicus [2]
  inhibition in vivo at 30 mg/kg: 74%
Rattus norvegicus [3]
  Protection: 83%

## C/N=C(\S)C1(c2ccc(C)cn2)CCCS1 (centres undefined)
Rattus norvegicus [4]
  ED50: 5.7 mg/kg
Rattus norvegicus [5]
  Protection: 60%

## CCCCc1ccnc(C2(/C(S)=N/C)CCCS2)c1 (centres undefined)
Rattus norvegicus [1]
  ED50: < 30 mg/kg
Rattus norvegicus [2]
  inhibition in vivo at 30 mg/kg: 78%
Rattus norvegicus [3]
  Protection: 100%

## S=C(NCc1ccccc1)C1(c2ccccn2)CCCS1 (centres undefined)
Rattus norvegicus [1]
  ED50: ≤ 30 mg/kg
Rattus norvegicus [2]
  inhibition in vivo at 30 mg/kg: 58%
Rattus norvegicus [3]
  Protection: 100%

## S=C(N1CCOCC1)C1(c2ccccn2)CCCS1 (centres undefined)
Rattus norvegicus [1]
  ED50: ≤ 30 mg/kg
Rattus norvegicus [2]
  inhibition in vivo at 30 mg/kg: 54%
Rattus norvegicus [3]
  Protection: 83%

## OCC/N=C(\S)C1(c2ccccn2)CCCS1 (centres undefined)
Rattus norvegicus [1]
  ED50: > 30 mg/kg
Rattus norvegicus [6]
  inhibition in vivo at 30 mg/kg: 25%
Rattus norvegicus [3]
  Protection: 16%

## NC(=S)C1(c2ccccn2)SCCCS1
Rattus norvegicus [1]
  ED50: 2.8 mg/kg
Rattus norvegicus [3]
  Protection: 100%

## CNC(=S)C1(c2ccccn2)CCCS1 (centres undefined) [PICARTAMIDE]
Rattus norvegicus [7]
  ED50: 5.9 mg/kg
Rattus norvegicus [8]
  ED50: 0.4 mg/kg
Rattus norvegicus [9]
  Protection: 50%

## C/N=C(\S)C1(c2cccnc2)CCCS1 (centres undefined)
Rattus norvegicus [1]
  ED50: ≥ 30 mg/kg
Rattus norvegicus [2]
  inhibition in vivo at 30 mg/kg: 49%
Rattus norvegicus [3]
  Protection: 100%

## C/N=C(\S)C1(c2cnccn2)CCCS1 (centres undefined)
Rattus norvegicus [1]
  ED50: > 30 mg/kg
Rattus norvegicus [2]
  inhibition in vivo at 30 mg/kg: 38%
Rattus norvegicus [3]
  Protection: 100%

## NC(=S)C1(c2ccccn2)CCCS1 (centres undefined)
Rattus norvegicus [10]
  ED50: 3.2 mg/kg
Rattus norvegicus [3]
  Protection: 100%

## CC/N=C(\S)C1(c2ccccn2)CCCS1 (centres undefined)
Rattus norvegicus [5]
  Protection: 50%
Rattus norvegicus [11]
  ED50: 1.6 mg/kg

## CN/C(=N\CCSCc1nc[nH]c1C)NC#N [CIMETIDINE]
Rattus norvegicus [3]
  Protection: 50%
Rattus norvegicus [12]
  ED50: 30 mg/kg

## C/N=C(\S)C1(c2ccc3ccccc3n2)CCCS1 (centres undefined)
Rattus norvegicus [13]
  ED50: 3 mg/kg
Rattus norvegicus [3]
  Protection: 100%

## C/N=C(\S)C1(c2ccccn2)SCCCS1
Rattus norvegicus [1]
  ED50: 5.7 mg/kg
Rattus norvegicus [5]
  Protection: 50%

## C/N=C(\S)C1(c2ccncc2)CCCS1 (centres undefined)
Rattus norvegicus [1]
  ED50: ≤ 30 mg/kg
Rattus norvegicus [2]
  inhibition in vivo at 30 mg/kg: 53%
Rattus norvegicus [3]
  Protection: 83%

## CNC(=S)C1(c2cccc(C)n2)CCCS1 (centres undefined) [LUCARTAMIDE]
Rattus norvegicus [14]
  ED50: 1.5 mg/kg
Rattus norvegicus [5]
  Protection: 50%

## C/N=C(\S)C1(c2ccccn2)OCCCS1 (centres undefined)
Rattus norvegicus [1]
  ED50: 1.6 mg/kg
Rattus norvegicus [15]
  Protection: 50%

## CN(C)CC/N=C(\S)C1(c2ccccn2)CCCS1 (centres undefined)
Rattus norvegicus [1]
  ED50: > 30 mg/kg
Rattus norvegicus [6]
  inhibition in vivo at 30 mg/kg: 0%
Rattus norvegicus [3]
  Protection: 16%

## CCCC/N=C(\S)C1(c2ccccn2)CCCS1 (centres undefined)
Rattus norvegicus [16]
  ED50: 5.5 mg/kg
Rattus norvegicus [17]
  Protection: 100%

## S=C(N1CCCCC1)C1(c2ccccn2)CCCS1 (centres undefined)
Rattus norvegicus [6]
  inhibition in vivo at 30 mg/kg: 30%
Rattus norvegicus [3]
  Protection: 83%

## CCCCCCC/N=C(\S)C1(c2ccccn2)CCCS1 (centres undefined)
Rattus norvegicus [1]
  ED50: > 30 mg/kg
Rattus norvegicus [2]
  inhibition in vivo at 30 mg/kg: 0%
Rattus norvegicus [3]
  Protection: 33%

## CCCCCCCCCCCC/N=C(\S)C1(c2ccccn2)CCCS1 (centres undefined)
Rattus norvegicus [1]
  ED50: > 30 mg/kg
Rattus norvegicus [2]
  inhibition in vivo at 30 mg/kg: 0%
Rattus norvegicus [18]
  Protection: 0%

## C/N=C(\S)C1(c2cc(C)ccn2)CCCS1 (centres undefined)
Rattus norvegicus [19]
  ED50: 1 mg/kg
Rattus norvegicus [5]
  Protection: 83%

## S=C(Nc1ccccc1)C1(c2ccccn2)CCCS1 (centres undefined)
Rattus norvegicus [1]
  ED50: > 30 mg/kg
Rattus norvegicus [20]
  inhibition in vivo at 30 mg/kg: 0%

## C/N=C(\S)C1(c2ccccn2)CCCO1 (centres undefined)
Rattus norvegicus [21]
  ED50: 0.5 mg/kg
Rattus norvegicus [9]
  Protection: 66%

## N=C(S)C(c1ccccc1)c1ccccn1 (centres undefined)
Rattus norvegicus [22]
  ED50: 5.5 mg/kg

## CN1CCN(C(=S)C2(c3ccccn3)CCCS2)CC1 (centres undefined)
Rattus norvegicus [1]
  ED50: > 30 mg/kg
Rattus norvegicus [6]
  inhibition in vivo at 30 mg/kg: 8%
Rattus norvegicus [3]
  Protection: 0%

## C/N=C(\S)C1(c2cccnn2)CCCS1 (centres undefined)
Rattus norvegicus [3]
  Protection: 100%

## C=CCNC(=S)C1(c2ccccn2)CCCS1 (centres undefined)
Rattus norvegicus [1]
  ED50: > 30 mg/kg
Rattus norvegicus [6]
  inhibition in vivo at 30 mg/kg: 20%
Rattus norvegicus [3]
  Protection: 0%

## N/N=C(\S)C1(c2ccccn2)CCCS1 (centres undefined)
Rattus norvegicus [1]
  ED50: > 30 mg/kg
Rattus norvegicus [6]
  inhibition in vivo at 30 mg/kg: 0%
Rattus norvegicus [3]
  Protection: 0%

## Cc1cnc2c(c1)CCCC2C(N)=S (centres undefined) [TIQUINAMIDE]
Rattus norvegicus [23]
  ED50: 1.6 mg/kg

## CN(C)CCC/N=C(\S)C1(c2ccccn2)CCCS1 (centres undefined)
Rattus norvegicus [1]
  ED50: > 30 mg/kg
Rattus norvegicus [6]
  inhibition in vivo at 30 mg/kg: 0%
Rattus norvegicus [3]
  Protection: 0%

## C/N=C(\S)C1(c2ccccn2)CCCCS1 (centres undefined)
Rattus norvegicus [24]
  ED50: 2.6 mg/kg
Rattus norvegicus [5]
  Protection: 100%

## Cc1cccc(C2(C(=N)S)CCCS2)n1 (centres undefined)
Rattus norvegicus [1]
  ED50: < 30 mg/kg
Rattus norvegicus [2]
  inhibition in vivo at 30 mg/kg: 71%
Rattus norvegicus [3]
  Protection: 100%
